# Only some compounds are listed: those with a hit (about 4.3% of all), similar ones and a draw of the others.
# SR-BI DiI-HDL act – enhances SR-BI lipid uptake from DiI-HDL; CHO ldlA[mSR-BI] cells, DiI-HDL uptake fluorescence, 3 h; 100 = double the neutral-control signal; activation, % at 12.5 µM; 0.096% of 320,000 active; AID 504775;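 active = mean replicate activation of at least 60% and every replicate at or above 60%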;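 also: 0% = median plate neutral-control signal and 100% = twice that signal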
#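 Assay system: LDL receptor-deficient CHO ldlA cells overexpressing murine SR-BI / Medium: BSA-supplemented, HEPES-buffered Ham's F12, pH 7.4 / Probe or stimulus: DiI-labelled HDL at 10 µg/mL final / Timing: compound with DiI-HDL co-incubation, 3 h at 37 °C / Technique: bottom-read cell fluorescence after medium removal, ex 550/em 595 nm / Measure: HDL uptake via cellular fluorescence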
# SR-BI HDL uptake – blocks mouse SR-BI lipid uptake from DiI-HDL; ldlA[mSR-BI] CHO cells, DiI-HDL uptake fluorescence, 3 h; inhibition, % at 12.5 µM; Q61009; 0.96% of 320,000 active;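 active = mean replicate inhibition of at least 70% and a set share of replicates each scoring 70 or more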;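 also: 0% = median of neutral control wells and 100% = median of positive control wells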
# SMARCA2 act – SMARCA2 function activation, primary screen | AID 652017 | activation, % at 9.1 µM | 1% of 370,000 active | MG213 cells, MMTV-luciferase reporter, dexamethasone, overnight; in the data active = activation above about 7.8%;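 also: 0% = vehicle wells and 100% = reference activator wells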
# Hep lipid drop – hepatic lipid droplet formation modulation | AID 1656 | 0.4% of 240,000 active | inhibition, % at 6.5 µM | AML12 mouse hepatocytes, oleate lipid droplets, BODIPY imaging;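 active = lipid droplet intensity inhibited by at least 50%, with more than 500 cells counted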
#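 Test system: AML12 mouse liver cells; schedule: overnight exposure; technique: high-content imaging of BODIPY-stained droplets and DAPI nuclei; read-out: % inhibition of corrected integrated BODIPY droplet signal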
# AHR activator – activators of human aryl hydrocarbon receptor | AHR-responsive luciferase reporter cells, luminescence | activation, % at 5 µM | 2.5% of 320,000 active | AID 2796; in the data active = activation above about 47%;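 also: 0% = vehicle wells and 100% = reference agonist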
# Target sequence (P35869 whole entry, looked up): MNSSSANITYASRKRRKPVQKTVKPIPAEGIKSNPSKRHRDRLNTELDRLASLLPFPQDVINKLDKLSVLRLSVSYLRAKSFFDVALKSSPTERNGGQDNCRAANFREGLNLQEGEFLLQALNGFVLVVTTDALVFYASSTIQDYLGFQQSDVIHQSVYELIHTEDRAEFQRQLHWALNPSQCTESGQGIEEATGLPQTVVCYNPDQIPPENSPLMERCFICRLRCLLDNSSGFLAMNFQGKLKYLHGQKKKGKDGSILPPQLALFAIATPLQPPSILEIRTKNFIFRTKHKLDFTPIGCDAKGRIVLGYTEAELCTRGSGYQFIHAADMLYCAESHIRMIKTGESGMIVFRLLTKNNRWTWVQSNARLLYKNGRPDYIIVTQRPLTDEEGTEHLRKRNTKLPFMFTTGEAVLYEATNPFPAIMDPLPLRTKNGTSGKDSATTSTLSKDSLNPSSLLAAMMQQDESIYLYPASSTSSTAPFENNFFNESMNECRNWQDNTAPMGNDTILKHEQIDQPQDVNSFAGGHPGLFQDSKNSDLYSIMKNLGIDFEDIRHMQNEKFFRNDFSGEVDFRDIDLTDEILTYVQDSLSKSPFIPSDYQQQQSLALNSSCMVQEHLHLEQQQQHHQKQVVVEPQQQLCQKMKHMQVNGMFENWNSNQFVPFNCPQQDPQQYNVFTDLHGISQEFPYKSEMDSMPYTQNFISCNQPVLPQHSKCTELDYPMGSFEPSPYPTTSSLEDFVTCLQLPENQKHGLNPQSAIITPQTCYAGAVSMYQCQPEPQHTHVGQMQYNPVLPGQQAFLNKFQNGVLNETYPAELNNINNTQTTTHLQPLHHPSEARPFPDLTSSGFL
# CR mimetic SO – lowers age-related superoxide in aged yeast cells | S. cerevisiae aged cells, superoxide DHE fluorescence; active compounds read low | superoxide response (% of plate mean), % at 10 µM | 0.18% of 330,000 active | AID 2690;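 active = superoxide response under a set limit, about three screen SD below normal, cut at about 65% in these data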;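 also: yeast aged for seven days with compound at 30 °C before DHE staining; 100% = average MFI of all compound-treated wells on the plate with controls excluded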
# Starred values were filed as active, the others as inactive; nt = no result given.
SMILES,SR-BI DiI-HDL act,SR-BI HDL uptake,SMARCA2 act,Hep lipid drop,AHR activator,CR mimetic SO
Cc1cc(NC(=O)CSc2nc3c([nH]c4ccccc43)c(=O)n2-c2cccc(C(F)(F)F)c2)no1,-52,52,nt,-10,nt,nt
CCn1c(=O)c(-[n+]2ccccc2)c(O)c2ccccc21,13,-13,-3,-13,0,100
CC(C)CN1C(=O)C[C@]2(C(=O)N(C)c3ccc(NS(=O)(=O)C4CC4)cc32)C1c1ccccc1 (some centres not stated),nt,nt,-5,nt,nt,nt
CCN(CC)C(=O)c1cccc(NC(=O)c2cc(-c3ccccn3)nc3ccccc23)c1,-75,75*,-3,nt,6,125
CCC1=[N+](C)CCn2c(C)ccc21,-9,9,0,12,1,122
O=C1c2cc(S(=O)(=O)N(CCO)CCO)ccc2-c2ccc(S(=O)(=O)N(CCO)CCO)cc21,7,-7,-1,nt,2,103
COc1cccc(C(=O)Nc2ccc(C3CC3(Cl)Cl)cc2)c1 (configuration not stated),-35,35,5,-8,73*,112
O=C(Nc1nnc(C2CC2)s1)c1cc([N+](=O)[O-])ccc1N1CCCCC1,-44,44,-4,10,49*,97
COc1cccc(C(=O)NCC(=O)N/N=C/c2cn[nH]c2-c2ccccc2)c1,-29,29,-2,-23,19,93
CCOc1ccc(CCNC(=O)CN2C(=O)NC3(CCCCC3)C2=O)cc1OCC,7,-7,6,nt,-1,103
O=C(Nc1cccnc1)c1ccc2ccccc2c1O,6,-6,6,0,48*,98
Cc1cc(C)cc(NC(=S)NC(=O)C2CC2)c1,-20,20,1,-6,58*,101
O=C(CN1C(=O)c2cccc3cccc1c23)NCc1cccnc1,17,-17,nt,-16,17,105
C/C(=N/NC(=O)c1ccc(Cl)s1)c1ccc(NC(=O)COc2ccc(Cl)cc2)cc1,-1,1,-4,-14,55*,95
COc1cc(/C=N/NC(=S)NC2CC3CC2C2C=CCC32)ccc1O (configuration not stated),-73,73*,5,12,9,71
CCn1c(/C=C/c2ccccc2)nc2ccccc2c1=O,-26,32,-1,6,79*,101
O=C(Nc1ccc(Cl)cc1)OCC12COCN1COC2,nt,nt,2,nt,nt,nt
COc1ccc2c(c1)cc(C(=O)O)n2C,42,-42,1,12,2,120
COc1ccc(Cl)cc1NC(=O)C/C(C)=N/NC(=O)CC#N,-10,10,1,12,72*,91
Cc1nn(-c2ccccc2)c(C)c1/C=N/NC(=O)CSc1nc2ccccc2c(=O)n1-c1ccc(Br)cc1,-74,74*,-4,nt,1,109
CC(C)(C)C(=O)OC12CCCN(C1)/C(=C/c1ccc(C#N)cc1)C2 (configuration not stated),nt,nt,-2,nt,nt,nt
Cc1cccc(-c2nc(NCCCN3CCOCC3)c3ccccc3n2)c1,nt,nt,1,0,52*,104
Cc1cc(C)nc(SCC(=O)N/N=C/c2cc(C)n(-c3ccccc3C)c2C)n1,-85,85*,5,-14,11,94
CN1CC(=O)N2C(c3ccc(Cl)cc3)c3[nH]c4ccccc4c3C[C@H]2C1=O (some centres not stated),-50,50,-1,20,9,95
Cc1ccc2cc3c(NC(=O)C(C)C)nn(C)c3nc2c1,-5,5,-4,nt,66*,107
SMILES,SR-BI DiI-HDL act,SR-BI HDL uptake,SMARCA2 act,Hep lipid drop,AHR activator,CR mimetic SO
Cn1c(COc2ccccc2)nnc1SCC(=O)Nc1ccccc1-c1ccccc1,nt,nt,2,nt,nt,nt
CCOC(=O)c1cnc2c(N=Nc3cccc(Cl)c3)c(N)nn2c1N,nt,nt,1,nt,nt,nt
C[C@H](CO)N1C[C@H](C)[C@@H](CN(C)C(=O)NC2CCCCC2)OCc2cn(nn2)CCCC1=O,nt,nt,-4,nt,nt,nt
O=C(Nc1ccc(F)cc1)C(Sc1nc2ccccc2[nH]1)c1ccccc1 (configuration not stated),-5,5,1,-22,69*,100
Cc1nn(C(C)C(=O)Nc2ccc3c(c2)OCO3)c(C)c1[N+](=O)[O-] (configuration not stated),nt,nt,4,-7,76*,94
CC(/C=N/Nc1ncc(C)c(=O)[nH]1)=C\c1ccccc1,12,-12,0,10,61*,94
